From ChEMBL document CHEMBL4311951, “Potent and Preferential Degradation of CDK6 via Proteolysis Targeting Chimera Degraders” (J Med Chem, 2019)
Activity calls are given as the source filed them. The calls are words filed in the database; no cut-off is given here.

Experiments:
[1] = tested on: JeKo-1; experiment: Antiproliferative activity against human JeKo1 cells after 84 hrs by CCK8 assay; assay type: functional, cell-based
Summary of the method: (§1)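 Suspension haematopoietic lines seeded in triplicate in 96-well plates; drug stock added immediately to the final concentrations. After 84 h culture, CCK-8 reagent added and absorbance at OD450 nm read after 2 h incubation.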

[2] = biological target: Protein cereblon/Dual specificity mitogen-activated protein kinase kinase 1 (Homo sapiens, UniProt Q02750+Q96SW2); experiment: Induction of CRBN-mediated MEK1 degradation in human U251 cells at 500 nM after 4 hrs by immunoblot analysis; assay type: cell-based; conditions: 0.5 µM
Sequence of Protein cereblon/Dual specificity mitogen-activated protein kinase kinase 1 (Q02750 whole entry): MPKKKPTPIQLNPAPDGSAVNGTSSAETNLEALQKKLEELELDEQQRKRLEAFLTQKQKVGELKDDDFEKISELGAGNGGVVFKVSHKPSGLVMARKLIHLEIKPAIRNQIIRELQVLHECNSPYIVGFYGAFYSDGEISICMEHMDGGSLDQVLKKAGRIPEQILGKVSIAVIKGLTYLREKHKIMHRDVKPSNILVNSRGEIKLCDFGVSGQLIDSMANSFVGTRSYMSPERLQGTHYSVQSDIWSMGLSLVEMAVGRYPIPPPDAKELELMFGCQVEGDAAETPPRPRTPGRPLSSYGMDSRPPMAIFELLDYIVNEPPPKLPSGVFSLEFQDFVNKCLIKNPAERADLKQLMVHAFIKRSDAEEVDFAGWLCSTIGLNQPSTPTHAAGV
Sequence of Protein cereblon/Dual specificity mitogen-activated protein kinase kinase 1 (Q96SW2 whole entry): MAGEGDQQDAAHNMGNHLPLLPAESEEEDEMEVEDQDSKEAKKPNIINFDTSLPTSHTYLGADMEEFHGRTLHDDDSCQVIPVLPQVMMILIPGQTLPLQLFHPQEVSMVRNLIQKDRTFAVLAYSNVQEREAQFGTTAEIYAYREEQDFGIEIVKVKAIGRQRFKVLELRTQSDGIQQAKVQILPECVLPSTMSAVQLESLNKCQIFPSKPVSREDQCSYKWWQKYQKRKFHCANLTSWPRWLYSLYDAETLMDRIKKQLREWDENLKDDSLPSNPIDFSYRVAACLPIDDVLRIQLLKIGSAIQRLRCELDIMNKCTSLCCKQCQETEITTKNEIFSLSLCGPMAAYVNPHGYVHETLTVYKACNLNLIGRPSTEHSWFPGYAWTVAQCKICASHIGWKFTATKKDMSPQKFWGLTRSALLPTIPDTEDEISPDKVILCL

[3] = tested on: MCF7; experiment: Antiproliferative activity against Fat1 knockout human MCF7 cells after 6 days by alamarBlue assay; assay type: functional, cell-based
Summary of the method: (§2)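 Parental or palbociclib-resistant MCF-7 cells (CDK6-N2 or FAT1 knockout) exposed to serial concentrations of degrader for 6 days, then viability determined.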

[4] = biological target: Protein cereblon/Cyclin-dependent kinase 9 (Homo sapiens, UniProt P50750+Q96SW2); experiment: Induction of CRBN-mediated CDK9 degradation in human U251 cells at 500 nM after 4 hrs […]; assay type: cell-based; conditions: 0.5 µM
Sequence of Protein cereblon/Cyclin-dependent kinase 9 (P50750 whole entry): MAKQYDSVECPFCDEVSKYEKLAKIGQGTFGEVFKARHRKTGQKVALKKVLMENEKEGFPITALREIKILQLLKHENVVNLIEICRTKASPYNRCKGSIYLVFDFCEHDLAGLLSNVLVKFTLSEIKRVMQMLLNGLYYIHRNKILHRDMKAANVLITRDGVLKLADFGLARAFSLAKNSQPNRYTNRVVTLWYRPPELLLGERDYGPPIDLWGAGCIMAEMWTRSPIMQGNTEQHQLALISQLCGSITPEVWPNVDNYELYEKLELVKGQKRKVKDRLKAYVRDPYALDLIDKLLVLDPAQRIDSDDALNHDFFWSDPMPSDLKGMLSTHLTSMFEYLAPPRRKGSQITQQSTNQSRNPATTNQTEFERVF
Sequence of Protein cereblon/Cyclin-dependent kinase 9 (Q96SW2 whole entry): as the sequence (Q96SW2 whole entry) above
Summary of the method: (§3)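 U251 cells grown to 70–80% confluency, exposed to 500 nM degrader or DMSO for 4 h. Harvested by trypsinization, washed in cold PBS, lysed in RIPA on ice 30 min. Lysates BCA-quantified, acetone-precipitated, TMT-labelled and analysed by MS2 quantitation.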

[5] = biological target: Protein cereblon/Cyclin-dependent kinase 5 (Homo sapiens, UniProt Q00535+Q96SW2); experiment: Induction of CRBN-mediated CDK5 degradation in human U251 cells at 500 nM after 4 hrs by […]; assay type: cell-based; conditions: 0.5 µM; summary of the method: as §3
Sequence of Protein cereblon/Cyclin-dependent kinase 5 (Q00535 whole entry): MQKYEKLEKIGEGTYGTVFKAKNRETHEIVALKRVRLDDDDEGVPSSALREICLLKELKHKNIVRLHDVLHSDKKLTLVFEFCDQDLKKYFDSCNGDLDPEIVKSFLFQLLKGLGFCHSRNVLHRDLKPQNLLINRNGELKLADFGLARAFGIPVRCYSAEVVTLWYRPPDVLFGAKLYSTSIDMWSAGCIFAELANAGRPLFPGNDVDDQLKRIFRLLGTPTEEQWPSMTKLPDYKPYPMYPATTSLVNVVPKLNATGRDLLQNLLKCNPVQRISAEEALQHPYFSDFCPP
Sequence of Protein cereblon/Cyclin-dependent kinase 5 (Q96SW2 whole entry): as the sequence (Q96SW2 whole entry) above

[6] = biological target: Protein cereblon/Epidermal growth factor receptor (Homo sapiens, UniProt P00533+Q96SW2); experiment: Induction of CRBN-mediated EGFR degradation in human U251 cells at 500 nM after 4 hrs […]; assay type: cell-based; conditions: 0.5 µM; summary of the method: as §3
Sequence of Protein cereblon/Epidermal growth factor receptor (P00533 whole entry): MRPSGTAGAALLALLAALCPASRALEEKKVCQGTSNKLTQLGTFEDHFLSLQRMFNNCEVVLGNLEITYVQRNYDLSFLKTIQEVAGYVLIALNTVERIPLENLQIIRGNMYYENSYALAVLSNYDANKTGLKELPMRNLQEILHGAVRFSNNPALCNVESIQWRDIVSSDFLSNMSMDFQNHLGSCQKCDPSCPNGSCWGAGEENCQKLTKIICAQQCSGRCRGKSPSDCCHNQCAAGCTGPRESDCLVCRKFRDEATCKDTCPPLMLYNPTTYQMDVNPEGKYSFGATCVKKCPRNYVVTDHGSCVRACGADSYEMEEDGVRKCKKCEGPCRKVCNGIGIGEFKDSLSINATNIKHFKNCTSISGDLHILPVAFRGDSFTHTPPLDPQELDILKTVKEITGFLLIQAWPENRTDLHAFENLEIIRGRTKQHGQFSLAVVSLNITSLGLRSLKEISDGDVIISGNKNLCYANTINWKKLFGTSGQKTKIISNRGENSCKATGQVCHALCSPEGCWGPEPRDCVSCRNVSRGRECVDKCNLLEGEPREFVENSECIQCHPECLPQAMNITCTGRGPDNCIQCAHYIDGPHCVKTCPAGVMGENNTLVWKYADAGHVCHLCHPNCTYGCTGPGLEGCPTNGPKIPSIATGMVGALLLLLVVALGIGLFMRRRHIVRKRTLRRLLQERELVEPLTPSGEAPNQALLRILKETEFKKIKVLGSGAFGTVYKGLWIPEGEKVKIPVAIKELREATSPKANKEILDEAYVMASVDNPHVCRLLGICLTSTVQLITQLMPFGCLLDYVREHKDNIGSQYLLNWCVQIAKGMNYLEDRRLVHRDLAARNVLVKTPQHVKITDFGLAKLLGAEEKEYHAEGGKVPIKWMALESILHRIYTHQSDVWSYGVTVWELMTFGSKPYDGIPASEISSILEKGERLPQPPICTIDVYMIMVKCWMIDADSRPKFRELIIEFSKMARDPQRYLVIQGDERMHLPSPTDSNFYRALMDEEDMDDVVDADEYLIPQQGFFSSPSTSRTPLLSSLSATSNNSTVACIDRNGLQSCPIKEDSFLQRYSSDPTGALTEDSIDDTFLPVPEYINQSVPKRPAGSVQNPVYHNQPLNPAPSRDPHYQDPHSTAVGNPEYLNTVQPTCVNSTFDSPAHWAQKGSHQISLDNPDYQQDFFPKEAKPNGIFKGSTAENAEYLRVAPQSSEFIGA
Sequence of Protein cereblon/Epidermal growth factor receptor (Q96SW2 whole entry): as the sequence (Q96SW2 whole entry) above

[7] = biological target: Protein cereblon/Cyclin-dependent kinase 6 (Homo sapiens, UniProt Q00534+Q96SW2); experiment: Induction of CRBN-mediated CDK6 degradation in human U251 cells after 24 hrs by immunoblot analysis; assay type: cell-based
Sequence of Protein cereblon/Cyclin-dependent kinase 6 (Q00534 whole entry): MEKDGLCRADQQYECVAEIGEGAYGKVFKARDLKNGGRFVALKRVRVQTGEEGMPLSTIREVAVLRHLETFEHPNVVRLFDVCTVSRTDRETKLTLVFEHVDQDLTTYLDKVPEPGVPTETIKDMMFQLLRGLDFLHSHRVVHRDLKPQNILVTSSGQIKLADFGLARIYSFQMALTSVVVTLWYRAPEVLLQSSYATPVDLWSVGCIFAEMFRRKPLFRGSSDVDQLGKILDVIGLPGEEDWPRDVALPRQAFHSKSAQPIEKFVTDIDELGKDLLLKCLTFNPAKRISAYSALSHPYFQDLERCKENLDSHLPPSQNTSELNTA
Sequence of Protein cereblon/Cyclin-dependent kinase 6 (Q96SW2 whole entry): as the sequence (Q96SW2 whole entry) above

[8] = tested on: HL-60; experiment: Antiproliferative activity against human HL60 cells after 84 hrs by CCK8 assay; assay type: functional, cell-based; summary of the method: as §1
[9] = tested on: MCF7; experiment: Antiproliferative activity against palbociclib-resistant human MCF7 cells with CDK6 gene amplification after 6 days by alamarBlue assay; assay type: functional, cell-based; summary of the method: as §2
[10] = tested on: THP-1; experiment: Antiproliferative activity against human THP1 cells after 84 hrs by CCK8 assay; assay type: functional, cell-based; summary of the method: as §1
[11] = Antiproliferative activity against human Mino cells after 84 hrs by CCK8 assay; assay type: functional, cell-based; summary of the method: as §1
[12] = biological target: Protein cereblon/Cyclin-dependent kinase 1 (Homo sapiens, UniProt P06493+Q96SW2); experiment: Induction of CRBN-mediated CDK1 degradation in human U251 cells at 500 nM after 4 hrs […]; assay type: cell-based; conditions: 0.5 µM; summary of the method: as §3
Sequence of Protein cereblon/Cyclin-dependent kinase 1 (P06493 whole entry): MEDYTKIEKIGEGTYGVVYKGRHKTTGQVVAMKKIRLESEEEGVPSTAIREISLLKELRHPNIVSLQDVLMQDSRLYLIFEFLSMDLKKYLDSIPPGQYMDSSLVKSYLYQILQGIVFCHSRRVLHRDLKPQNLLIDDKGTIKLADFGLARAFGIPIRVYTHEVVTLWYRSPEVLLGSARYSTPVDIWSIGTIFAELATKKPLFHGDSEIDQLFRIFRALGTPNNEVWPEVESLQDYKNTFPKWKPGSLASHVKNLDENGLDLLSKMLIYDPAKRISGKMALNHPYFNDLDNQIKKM
Sequence of Protein cereblon/Cyclin-dependent kinase 1 (Q96SW2 whole entry): as the sequence (Q96SW2 whole entry) above

[13] = biological target: Protein cereblon/G1/S-specific cyclin-D1 (Homo sapiens, UniProt P24385+Q96SW2); experiment: Induction of CRBN-mediated CCND1 degradation in human U251 cells at 500 nM after 4 hrs by […]; assay type: cell-based; conditions: 0.5 µM; summary of the method: as §3
Sequence of Protein cereblon/G1/S-specific cyclin-D1 (P24385 whole entry): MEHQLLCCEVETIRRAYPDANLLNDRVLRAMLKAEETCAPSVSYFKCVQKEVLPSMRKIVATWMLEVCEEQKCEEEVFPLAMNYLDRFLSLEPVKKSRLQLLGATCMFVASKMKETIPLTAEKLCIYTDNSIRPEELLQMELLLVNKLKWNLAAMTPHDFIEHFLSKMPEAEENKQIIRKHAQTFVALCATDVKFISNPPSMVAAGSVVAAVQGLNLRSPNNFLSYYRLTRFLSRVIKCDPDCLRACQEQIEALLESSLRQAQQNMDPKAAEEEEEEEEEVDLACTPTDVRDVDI
Sequence of Protein cereblon/G1/S-specific cyclin-D1 (Q96SW2 whole entry): as the sequence (Q96SW2 whole entry) above

[14] = biological target: Protein cereblon/Cyclin-dependent kinase 2 (Homo sapiens, UniProt P24941+Q96SW2); experiment: Induction of CRBN-mediated CDK2 degradation in human U251 cells at 500 nM after 4 hrs by immunoblot analysis; assay type: cell-based; conditions: 0.5 µM
[15] = tested on: RPMI-8226; experiment: Antiproliferative activity against human RPMI8226 cells after 84 hrs by CCK8 assay; assay type: functional, cell-based; summary of the method: as §1
[16] = biological target: Protein cereblon/Cyclin-dependent kinase 4 (Homo sapiens, UniProt P11802+Q96SW2); experiment: Induction of CRBN-mediated CDK4 degradation in human U251 cells after 24 hrs by immunoblot analysis; assay type: cell-based
Sequence of Protein cereblon/Cyclin-dependent kinase 4 (P11802 whole entry): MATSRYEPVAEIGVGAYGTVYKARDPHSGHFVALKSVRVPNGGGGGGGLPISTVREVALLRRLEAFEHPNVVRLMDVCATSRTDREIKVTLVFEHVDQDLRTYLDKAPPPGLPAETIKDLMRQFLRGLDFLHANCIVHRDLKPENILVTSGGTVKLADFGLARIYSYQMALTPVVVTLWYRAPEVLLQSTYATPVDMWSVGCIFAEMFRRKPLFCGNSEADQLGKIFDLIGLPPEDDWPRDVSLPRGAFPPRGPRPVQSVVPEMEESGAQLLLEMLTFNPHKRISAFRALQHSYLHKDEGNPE
Sequence of Protein cereblon/Cyclin-dependent kinase 4 (Q96SW2 whole entry): as the sequence (Q96SW2 whole entry) above

[17] = tested on: MM1.S; experiment: Antiproliferative activity against human MM1S cells after 84 hrs by CCK8 assay; assay type: functional, cell-based; summary of the method: as §1

With `CC(=O)c1c(C)c2cnc(Nc3ccc(N4CCN(Cc5cn(CCOCCNc6cccc7c6C(=O)N(C6CCC(=O)NC6=O)C7=O)nn5)CC4)cn3)nc2n(C2CCCC2)c1=O` (configuration not stated) the Activity [1] was “Active”, the Activity [2] was “Not Active” and the Activity [3] was “Active”. For the same compound, the Activity [4] was “Not Active”, the Activity [5] was “Not Active” and the Activity [6] was “Not Active”. For the same compound, the DC50 [7] was 2.1 nM, the Activity [8] was “Active” and the Activity [9] was “Active”. For the same compound, the Activity [10] was “Active”, the IC50 [11] was 8 nM and the Activity [12] was “Not Active”. The Activity [13] was “Not Active”, the Activity [14] was “Not Active” and the Activity [15] was “Active”. For the same compound, the DC50 [16] was 150 to 180 nM and the IC50 [17] was 10 nM.
